Measured values published in ChEMBL document CHEMBL4028848, “Discovery of N-{4-[5-(4-Fluorophenyl)-3-methyl-2-methylsulfanyl-3H-imidazol-4-yl]-pyridin-2-yl}-acetamide (CBS-3595), a Dual p38α MAPK/PDE-4 Inhibitor with Activity against TNFα-Related Diseases” (J Med Chem, 2017).
“And” between values parts separate entries of the source, which are not always exact repeats. Equal values may be shown once. The source made the active and inactive calls. No cut-off for these calls is given here.

How the values were obtained:
[1] = molecular target: Mitogen-activated protein kinase 10 (Homo sapiens) (UniProt P53779); experiment: Inhibition of human recombinant full length N-terminal His6 tagged JNK3 expressed in Sf21 cells at 10 uM relative to control
Rattus norvegicus [2] = experiment: Toxicity in Wistar rat assessed as effect on number of blood cells at 100 to 2500 mg/kg, po administered for 48 hrs followed by administration of 300 mg/kg, bid for 7 days starting 8 hrs interval between first and second dose measured after 7 days; type: organism-based; details: in vivo, 168 h
Summary of the method: (§1)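 Wistar rats, maximum-tolerated-dose estimate in two steps. Step one: single oral doses of 100 (n = 1), 500 (n = 1) and 2500 mg/kg (n = 3), with clinical signs watched for 48 h. Step two: 300 mg/kg (n = 5) twice daily for 7 days, second dose 8 h after the first. After 7 days, body weight gain, blood cell number and composition, liver enzymes, and macroscopic liver and spleen were recorded.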

Mus musculus [3] = experiment: Toxicity in DBA/1 mouse model of collagen-induced arthritis at 50 mg/kg, bid administered on day 22 post second injection of type 2 collagen; type: organism-based; details: in vivo
Summary of the method: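 Male DBA/1 mice with collagen-induced arthritis were dosed at 50 mg/kg b.i.d. starting on day 22, 1 day after the type II collagen boost. Animals were monitored for signs of toxicity, including body weight loss relative to controls.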

CYP2C19 = CYP2C19 (Homo sapiens, UniProt P33261); experiment: Inhibition of CYP2C19 (unknown origin) at 10 uM by fluorimetric assay relative to control; type: ADME
Summary of the method: (§2)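 CYP1A2, CYP2C9, CYP2C19, CYP3A4 and CYP2D6 were tested as a panel for cytochrome P450 interaction.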

Mus musculus [4] = experiment: Antiarthritic activity in DBA/1 mouse assessed as decrease in collagen-induced arthritic score at 50 mg/kg, bid administered on day 22 post second injection of type 2 collagen; type: functional, organism-based
Summary of the method: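 Collagen-induced arthritis in male DBA/1 mice. Dosing at 50 mg/kg b.i.d. began on day 22, one day after the second (boost) injection of type II collagen.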

[5] = molecular target: Mitogen-activated protein kinase 9 (Homo sapiens) (UniProt P45984); experiment: Inhibition of human recombinant full length N-terminal His6 tagged JNK2 expressed in Sf21 cells at 10 uM relative to control
[6] = AUC (0 to t) in Wistar rat at 30 mg/kg, po administered as single dose via gavage by LC-MS/MS analysis; type: ADME, organism-based; details: in vivo
Summary of the method: (§3)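 Male and female Wistar rats received a single oral gavage of 30 mg/kg. Parameters are given as the mean of the two sexes.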

CYP2D6 = CYP2D6 (Homo sapiens, UniProt P10635); experiment: Inhibition of CYP2D6 (unknown origin) at 10 uM by fluorimetric assay relative to control; type: ADME; summary of the method: as §2
Mus musculus [7] = experiment: Protection against LPS/galactosamine-induced endotoxemia in Balb/c mouse assessed as inhibition of plasma TNFalpha level at 10 mg/kg, po pretreated for 1 hr followed by LPS/galactosamine addition measured after 90 mins relative to control; type: functional
[8] = molecular target: Mitogen-activated protein kinase 8 (Homo sapiens) (UniProt P45983); experiment: Inhibition of human recombinant full length N-terminal His6 tagged JNK1 expressed in Sf21 cells at 10 uM relative to control
[9] = Half life in Wistar rat at 30 mg/kg, po administered as single dose via gavage by LC-MS/MS analysis; type: ADME, organism-based; details: in vivo
Summary of the method: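 Single oral gavage dose of 30 mg/kg given to male and female Wistar rats. PK parameters are reported as the mean of males and females.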

Rattus norvegicus [10] = experiment: Toxicity in Wistar rat assessed as effect on microscopic appearance of liver at 100 to 2500 mg/kg, po administered for 48 hrs followed by administration of 300 mg/kg, bid for 7 days starting 8 hrs interval between first and second dose measured after 7 days; type: organism-based; details: in vivo, 168 h
[11] = molecular target: Mitogen-activated protein kinase 11 (Homo sapiens) (UniProt Q15759); experiment: Inhibition of p38beta (unknown origin) at 10 uM relative to control
Rattus norvegicus [12] = experiment: Toxicity in Wistar rat assessed as effect on liver enzyme at 100 to 2500 mg/kg, po administered for 48 hrs followed by administration of 300 mg/kg, bid for 7 days starting 8 hrs interval between first and second dose measured after 7 days; type: organism-based; details: in vivo, 168 h; summary of the method: as §1
CYP3A4 = CYP3A4 (Homo sapiens, UniProt P08684); experiment: Inhibition of CYP3A4 (unknown origin) at 10 uM by fluorimetric assay relative to control; type: ADME; summary of the method: as §2
Rattus norvegicus [13] = experiment: Toxicity in Wistar rat assessed as effect on composition of blood cells at 100 to 2500 mg/kg, po administered for 48 hrs followed by administration of 300 mg/kg, bid for 7 days starting 8 hrs interval between first and second dose measured after 7 days; type: organism-based; details: in vivo, 168 h; summary of the method: as §1
Rattus norvegicus [14] = experiment: Toxicity in Wistar rat assessed as effect on microscopic appearance of spleen at 100 to 2500 mg/kg, po administered for 48 hrs followed by administration of 300 mg/kg, bid for 7 days starting 8 hrs interval between first and second dose measured after 7 days; type: organism-based; details: in vivo, 168 h
[15] = Tmax in Wistar rat at 30 mg/kg, po administered as single dose via gavage by LC-MS/MS analysis; type: ADME, organism-based; details: in vivo
Summary of the method: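 Male and female Wistar rats each received a single 30 mg/kg oral gavage dose. Tmax is the mean of males and females.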

[16] = Cmax in Wistar rat at 30 mg/kg, po administered as single dose via gavage by LC-MS/MS analysis; type: ADME, organism-based; set-up: dose 30 mg/kg, route oral; details: in vivo; summary of the method: as §3
CYP1A2 = CYP1A2 (Homo sapiens, UniProt P05177); experiment: Inhibition of CYP1A2 (unknown origin) at 10 uM by fluorimetric assay relative to control; type: ADME; summary of the method: as §2
CYP2C9 = CYP2C9 (Homo sapiens, UniProt P11712); experiment: Inhibition of CYP2C9 (unknown origin) at 10 uM by fluorimetric assay relative to control; type: ADME; summary of the method: as §2
Rattus norvegicus [17] = experiment: Toxicity in Wistar rat assessed as change in body weight at 100 to 2500 mg/kg, po administered for 48 hrs followed by administration of 300 mg/kg, bid for 7 days starting 8 hrs interval between first and second dose measured after 7 days; type: organism-based; details: in vivo, 168 h; summary of the method: as §1
Homo sapiens [18] = experiment: Cmax in human assessed as roflumilast N-oxide formation at 0.5 mg, po administered as single dose; type: ADME, organism-based; set-up: dose 0.5 mg, route oral; details: in vivo
Rattus norvegicus [19] = experiment: In vivo inhibition of P38 MAPKalpha in Lewis rat assessed as decrease in LPS-stimulated TNFalpha level in serum at 10 mg/kg, po pretreated for 1 hr followed by LPS addition measured after 1.5 hrs post dose relative to control; type: functional
Summary of the method: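 Lewis rats, n = 8/group: females dosed orally at 10 mg/kg at −1, −3 or −5 h relative to LPS challenge, plus one male group dosed at −1 h. Male and female vehicle controls were given at −1 h. Serum TNFα was measured after LPS and compared with vehicle.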

Homo sapiens [20] = experiment: AUC (infinity) in human assessed as roflumilast N-oxide formation at 0.5 mg, po administered as single dose; type: ADME, organism-based; set-up: dose 0.5 mg, route oral, time infinity; details: in vivo
[21] = Cmax in human at 0.5 mg, po administered as single dose; type: ADME, organism-based; set-up: dose 0.5 mg, route oral; details: in vivo
[22] = Fraction unbound in human plasma; type: ADME, cell-free
Summary of the method: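 Plasma protein binding measured in human, Sprague–Dawley rat and Cynomolgus monkey plasma at 1, 10 and 30 μM compound. Reported as unbound fraction (%).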

Homo sapiens [23] = species: Homo sapiens; experiment: Inhibition of PDE4 in human U937 cells assessed as [3H]cAMP hydrolysis at 1 uM relative to control; type: cell-based
[24] = AUC (infinity) in human at 0.5 mg, po administered as single dose; type: ADME, organism-based; set-up: dose 0.5 mg, time infinity, route oral; details: in vivo
Homo sapiens [25] = species: Homo sapiens; experiment: Inhibition of PDE4 in LPS-stimulated human whole blood assessed as decrease in leukotriene B4 level in plasma
Homo sapiens [26] = species: Homo sapiens; experiment: Inhibition of PDE4 in human U937 cells assessed as [3H]cAMP hydrolysis at 10 uM relative to control; type: cell-based
[27] = molecular target: Mitogen-activated protein kinase 14 (Homo sapiens, UniProt Q16539); experiment: Inhibition of p38alpha MAPK (unknown origin)
Rattus norvegicus [28] = experiment: Antiarthritic activity in Lewis rat assessed as collagen oligomeric matrix protein level in serum at 1 mg/kg, po qd administered for 10 days (Rbv = 0.17 +/- 0.02 U/l); type: functional
Summary of the method: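 Collagen-induced arthritis in male Lewis rats (5–6 per group). Groups received vehicle, dexamethasone 1 mg/kg, test item 50 mg/kg once daily, or 25 mg/kg twice daily for 10 days. Body weight, arthritic score and paw volume were monitored, and serum COMP was measured at the end.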

[29] = Fraction unbound in human plasma at 5 uM by equilibrium dialysis relative to control; type: ADME, cell-free
Rattus norvegicus [30] = experiment: Toxicity in Wistar rat assessed as death at 100 to 2500 mg/kg, po administered for 48 hrs followed by administration of 300 mg/kg, bid for 7 days with 8 hrs interval between first and second dose measured after 7 days; type: organism-based; details: in vivo, 168 h; summary of the method: as §1
[31] = molecular target: Voltage-gated inwardly rectifying potassium channel KCNH2 (Homo sapiens, UniProt Q12809); experiment: Inhibition of human ERG expressed in HEK293 cells by patch clamp method; type: cell-based
[32] = Ratio of Cmax in Wistar rat at 30 mg/kg, po administered as single dose via gavage to IC50 for P38 MAPKalpha in LPS-stimulated human whole blood assessed as decrease in TNFalpha level
Rattus norvegicus [33] = experiment: Protection against LPS-induced endotoxemia in Wistar rat assessed as inhibition of plasma TNFalpha level at 10 mg/kg, po pretreated for 1 hr followed by LPS addition measured after 90 mins relative to control; type: functional

Sequence of CYP1A2 (P05177 whole entry): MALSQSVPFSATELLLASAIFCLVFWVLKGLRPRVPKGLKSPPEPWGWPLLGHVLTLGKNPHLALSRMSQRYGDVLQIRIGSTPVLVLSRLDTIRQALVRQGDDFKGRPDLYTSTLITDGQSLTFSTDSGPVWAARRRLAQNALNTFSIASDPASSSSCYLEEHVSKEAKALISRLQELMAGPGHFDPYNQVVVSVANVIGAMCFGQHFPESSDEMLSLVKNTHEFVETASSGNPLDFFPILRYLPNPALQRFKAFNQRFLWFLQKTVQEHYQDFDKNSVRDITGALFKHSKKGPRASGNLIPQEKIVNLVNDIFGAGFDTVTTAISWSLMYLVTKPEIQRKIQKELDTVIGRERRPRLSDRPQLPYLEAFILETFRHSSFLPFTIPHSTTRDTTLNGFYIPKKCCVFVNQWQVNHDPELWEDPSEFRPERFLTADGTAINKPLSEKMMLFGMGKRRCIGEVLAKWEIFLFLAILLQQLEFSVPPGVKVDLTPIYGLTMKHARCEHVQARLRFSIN
Sequence of CYP2C9 (P11712 whole entry): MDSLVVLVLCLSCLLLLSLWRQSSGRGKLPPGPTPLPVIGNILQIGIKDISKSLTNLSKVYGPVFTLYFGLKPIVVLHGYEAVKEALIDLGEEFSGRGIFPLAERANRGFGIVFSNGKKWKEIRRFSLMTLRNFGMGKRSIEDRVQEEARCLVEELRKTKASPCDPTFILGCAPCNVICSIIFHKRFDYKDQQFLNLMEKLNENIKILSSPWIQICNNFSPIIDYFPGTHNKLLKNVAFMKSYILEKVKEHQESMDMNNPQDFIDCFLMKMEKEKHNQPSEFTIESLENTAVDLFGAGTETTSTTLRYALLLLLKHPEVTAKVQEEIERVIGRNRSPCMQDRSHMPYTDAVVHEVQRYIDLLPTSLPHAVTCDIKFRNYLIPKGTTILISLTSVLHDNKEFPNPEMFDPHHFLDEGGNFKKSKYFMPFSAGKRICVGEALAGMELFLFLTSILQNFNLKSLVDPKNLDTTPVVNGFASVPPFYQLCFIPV
Sequence of CYP2D6 (P10635 whole entry): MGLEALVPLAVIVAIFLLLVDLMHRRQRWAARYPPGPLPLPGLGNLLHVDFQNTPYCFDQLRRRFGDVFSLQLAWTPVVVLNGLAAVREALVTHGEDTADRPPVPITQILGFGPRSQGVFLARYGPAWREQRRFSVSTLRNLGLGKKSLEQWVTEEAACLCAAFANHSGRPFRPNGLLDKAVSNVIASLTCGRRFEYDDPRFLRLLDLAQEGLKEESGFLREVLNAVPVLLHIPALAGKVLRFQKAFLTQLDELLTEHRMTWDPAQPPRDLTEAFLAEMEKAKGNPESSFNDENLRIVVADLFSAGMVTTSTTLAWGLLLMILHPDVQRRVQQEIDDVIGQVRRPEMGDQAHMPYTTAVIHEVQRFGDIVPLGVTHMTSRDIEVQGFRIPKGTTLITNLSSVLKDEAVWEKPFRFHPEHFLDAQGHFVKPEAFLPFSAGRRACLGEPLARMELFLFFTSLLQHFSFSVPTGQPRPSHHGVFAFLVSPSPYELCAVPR
Sequence of Mitogen-activated protein kinase 10 (Homo sapiens) (P53779 whole entry): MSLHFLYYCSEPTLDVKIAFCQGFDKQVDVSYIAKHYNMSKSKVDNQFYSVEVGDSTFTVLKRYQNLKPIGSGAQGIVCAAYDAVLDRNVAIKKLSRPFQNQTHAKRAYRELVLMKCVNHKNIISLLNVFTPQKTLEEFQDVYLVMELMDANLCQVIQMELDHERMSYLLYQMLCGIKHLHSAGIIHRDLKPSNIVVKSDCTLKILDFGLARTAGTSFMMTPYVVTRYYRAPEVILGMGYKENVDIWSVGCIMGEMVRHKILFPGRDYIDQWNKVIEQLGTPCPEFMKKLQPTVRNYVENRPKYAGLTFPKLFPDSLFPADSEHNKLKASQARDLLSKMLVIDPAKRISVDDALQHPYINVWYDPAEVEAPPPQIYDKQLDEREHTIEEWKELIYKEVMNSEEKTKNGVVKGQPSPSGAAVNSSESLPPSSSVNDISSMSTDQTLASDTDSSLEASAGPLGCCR
Sequence of CYP3A4 (P08684 whole entry): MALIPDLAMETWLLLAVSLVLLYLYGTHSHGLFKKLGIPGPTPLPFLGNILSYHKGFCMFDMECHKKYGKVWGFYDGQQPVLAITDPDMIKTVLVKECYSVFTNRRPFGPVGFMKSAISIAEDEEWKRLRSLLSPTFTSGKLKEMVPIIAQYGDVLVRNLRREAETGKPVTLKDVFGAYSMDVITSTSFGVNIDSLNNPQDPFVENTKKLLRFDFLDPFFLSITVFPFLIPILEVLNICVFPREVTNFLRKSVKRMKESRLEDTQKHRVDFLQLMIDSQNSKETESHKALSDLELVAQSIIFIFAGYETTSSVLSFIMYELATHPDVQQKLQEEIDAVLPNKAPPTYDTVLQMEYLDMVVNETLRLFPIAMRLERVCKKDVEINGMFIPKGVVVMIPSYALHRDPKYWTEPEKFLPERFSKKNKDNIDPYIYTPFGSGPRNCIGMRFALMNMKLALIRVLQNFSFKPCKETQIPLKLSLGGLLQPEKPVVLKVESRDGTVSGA
Sequence of CYP2C19 (P33261 whole entry): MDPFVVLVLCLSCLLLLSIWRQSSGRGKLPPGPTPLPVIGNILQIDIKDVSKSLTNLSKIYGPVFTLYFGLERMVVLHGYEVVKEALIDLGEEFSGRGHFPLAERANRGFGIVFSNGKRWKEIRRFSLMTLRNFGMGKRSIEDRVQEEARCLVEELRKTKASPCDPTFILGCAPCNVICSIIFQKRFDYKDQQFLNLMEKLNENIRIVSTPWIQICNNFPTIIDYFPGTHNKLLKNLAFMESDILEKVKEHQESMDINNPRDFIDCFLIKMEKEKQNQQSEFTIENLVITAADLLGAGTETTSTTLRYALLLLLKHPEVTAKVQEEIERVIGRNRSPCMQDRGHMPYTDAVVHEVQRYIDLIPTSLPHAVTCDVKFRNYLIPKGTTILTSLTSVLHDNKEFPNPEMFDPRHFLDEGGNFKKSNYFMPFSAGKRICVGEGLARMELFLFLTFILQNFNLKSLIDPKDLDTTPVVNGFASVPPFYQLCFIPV
Sequence of Mitogen-activated protein kinase 11 (Homo sapiens) (Q15759 whole entry): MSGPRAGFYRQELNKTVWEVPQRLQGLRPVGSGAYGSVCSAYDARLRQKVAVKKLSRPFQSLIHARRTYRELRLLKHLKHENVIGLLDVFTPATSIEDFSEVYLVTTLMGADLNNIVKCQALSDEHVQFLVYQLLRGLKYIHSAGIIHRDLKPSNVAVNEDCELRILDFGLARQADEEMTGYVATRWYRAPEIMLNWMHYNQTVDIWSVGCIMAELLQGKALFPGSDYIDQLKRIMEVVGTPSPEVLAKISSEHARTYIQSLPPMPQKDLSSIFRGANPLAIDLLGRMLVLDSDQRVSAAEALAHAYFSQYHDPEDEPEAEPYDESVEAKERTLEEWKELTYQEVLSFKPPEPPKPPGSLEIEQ
Sequence of Voltage-gated inwardly rectifying potassium channel KCNH2 (Q12809 whole entry): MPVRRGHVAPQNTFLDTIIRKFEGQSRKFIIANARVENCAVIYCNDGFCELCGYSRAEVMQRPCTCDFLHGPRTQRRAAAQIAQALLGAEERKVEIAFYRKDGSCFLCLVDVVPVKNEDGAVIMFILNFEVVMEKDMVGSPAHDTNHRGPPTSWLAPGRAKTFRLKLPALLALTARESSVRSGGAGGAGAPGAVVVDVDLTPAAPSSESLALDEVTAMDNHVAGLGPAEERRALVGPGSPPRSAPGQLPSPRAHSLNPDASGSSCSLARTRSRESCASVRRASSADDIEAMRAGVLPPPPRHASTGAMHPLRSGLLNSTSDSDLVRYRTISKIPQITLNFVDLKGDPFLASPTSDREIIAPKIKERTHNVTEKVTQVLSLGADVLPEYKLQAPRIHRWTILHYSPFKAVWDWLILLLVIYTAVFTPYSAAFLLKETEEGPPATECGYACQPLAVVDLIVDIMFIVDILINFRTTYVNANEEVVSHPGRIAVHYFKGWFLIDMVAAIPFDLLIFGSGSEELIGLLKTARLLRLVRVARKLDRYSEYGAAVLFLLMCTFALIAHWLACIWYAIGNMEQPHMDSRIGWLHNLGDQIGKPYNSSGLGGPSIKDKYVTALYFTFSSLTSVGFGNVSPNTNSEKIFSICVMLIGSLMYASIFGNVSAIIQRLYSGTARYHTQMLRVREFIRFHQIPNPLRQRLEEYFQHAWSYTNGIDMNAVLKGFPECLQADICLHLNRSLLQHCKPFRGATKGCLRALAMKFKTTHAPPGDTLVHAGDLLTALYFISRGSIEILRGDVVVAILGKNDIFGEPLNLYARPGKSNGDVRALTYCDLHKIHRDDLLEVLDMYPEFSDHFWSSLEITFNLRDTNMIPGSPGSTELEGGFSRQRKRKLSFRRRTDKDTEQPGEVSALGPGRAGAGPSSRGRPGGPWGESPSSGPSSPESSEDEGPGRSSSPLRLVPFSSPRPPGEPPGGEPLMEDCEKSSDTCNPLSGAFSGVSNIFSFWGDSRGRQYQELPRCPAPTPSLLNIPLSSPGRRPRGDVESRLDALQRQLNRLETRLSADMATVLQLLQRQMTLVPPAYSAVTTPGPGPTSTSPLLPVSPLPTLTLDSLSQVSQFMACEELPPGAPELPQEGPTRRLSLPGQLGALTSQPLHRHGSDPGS
Sequence of Mitogen-activated protein kinase 8 (Homo sapiens) (P45983 whole entry): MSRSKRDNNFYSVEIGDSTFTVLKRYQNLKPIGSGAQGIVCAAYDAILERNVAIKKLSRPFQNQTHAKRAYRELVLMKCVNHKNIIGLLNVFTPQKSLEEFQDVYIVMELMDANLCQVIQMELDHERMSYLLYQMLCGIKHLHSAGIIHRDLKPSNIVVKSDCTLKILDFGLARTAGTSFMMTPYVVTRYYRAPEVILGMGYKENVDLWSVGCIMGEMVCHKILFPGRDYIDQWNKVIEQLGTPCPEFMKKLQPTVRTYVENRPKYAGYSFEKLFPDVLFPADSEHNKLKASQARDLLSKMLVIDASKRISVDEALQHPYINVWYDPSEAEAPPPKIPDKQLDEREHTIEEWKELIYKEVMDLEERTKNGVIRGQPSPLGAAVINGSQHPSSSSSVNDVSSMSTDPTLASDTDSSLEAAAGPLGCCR

SMILES	inhibition [1] [%]	Activity (Rattus norvegicus [2])	Activity (Mus musculus [3])	inhibition at 10 µM (CYP2C19) [%]	Activity (Mus musculus [4])	AUC(0-t) [6]	inhibition at 10 µM (CYP2D6) [%]	half-life [9] [h]	Activity (Rattus norvegicus [10])	inhibition [11] [%]	Activity (Rattus norvegicus [12])	inhibition at 10 µM (CYP3A4) [%]	Activity (Rattus norvegicus [13])	Activity (Rattus norvegicus [14])	Tmax [15] [h]	Cmax [16]	inhibition at 10 µM (CYP1A2) [%]	inhibition at 10 µM (CYP2C9) [%]	Activity (Rattus norvegicus [17])	inhibition in vivo at 10 mg/kg (Rattus norvegicus [19]) [%]	further results
CSc1nc(-c2ccc(F)cc2)c(-c2ccnc(Nc3ccccc3)c2)[nH]1	> 70	Non-Toxic	Non-Toxic	90	Active	3710 ng·h/mL and 9.86 µM·h	74.5	2.8	Non-Toxic	> 70	Non-Toxic	16.5	Non-Toxic	Non-Toxic	2	608 ng/mL and 1.61 µM	72	60	Non-Toxic	–	inhibition [5]: > 70%; inhibition in vivo at 10 mg/kg (Mus musculus [7]): 60%; inhibition [8]: > 70%
O=C(Nc1c(Cl)cncc1Cl)c1ccc(OC(F)F)c(OCC2CC2)c1 [ROFLUMILAST]	–	–	–	–	–	–	–	–	–	–	–	–	–	–	–	–	–	–	–	67	Cmax (Homo sapiens [18]): 22.4 nM; AUC (Homo sapiens [20]): 0.8379 µM·h; Cmax [21]: 13.1 nM; fraction unbound [22]: 0.02; inhibition (Homo sapiens [23]): 94%; AUC(0-inf) [24]: 0.0868 µM·h; inhibition (Homo sapiens [25]): Dose-dependent effect
CS(=O)(=O)c1nc(-c2ccc(F)cc2)c(-c2ccnc(NC3CCOCC3)c2)[nH]1	–	–	–	–	–	–	–	–	–	–	–	–	–	–	–	–	–	–	–	21	inhibition (Homo sapiens [26]): 36%
CC(=O)Nc1cc(-c2c(-c3ccc(F)cc3)nc([S@@+](C)[O-])n2C)ccn1	–	–	–	–	–	–	–	–	–	–	–	–	–	–	–	–	–	–	–	–	IC50 [27]: 0.129 µM
C[C@@H]1C[C@H]2[C@@H]3CCC4=CC(=O)C=C[C@]4(C)[C@@]3(F)[C@@H](O)C[C@]2(C)[C@@]1(O)C(=O)CO [DEXAMETHASONE]	–	–	–	–	–	–	–	–	–	–	–	–	–	–	–	–	–	–	–	–	Activity (Rattus norvegicus [28]): 0.03 U/L
CSc1nc(-c2ccc(F)cc2)c(-c2ccnc(NC(C)=O)c2)n1C	> 70	Non-Toxic	Non-Toxic	4	Active	4930 ng·h/mL and 13.8 µM·h	45	3	Non-Toxic	> 70	Non-Toxic	-7	Non-Toxic	Non-Toxic	1	738 ng/mL and 2.07 µM	18	46	Non-Toxic	–	fraction unbound at 5 µM [29]: 0.037; Activity (Rattus norvegicus [30]): Non-Toxic; IC50 [31]: 28.6 µM; inhibition (INH) ([31]; human, hek293): Dose-dependent effect; Ratio [32]: 12.5; inhibition in vivo at 10 mg/kg (Rattus norvegicus [33]): 97%
